Measurements as given in ChEMBL document CHEMBL4145575, “ent-Kaurane Diterpenoids with Neuroprotective Properties from Corn Silk ( Zea mays)” (2018).
Active and inactive are the calls of the source. No cut-off for these calls is given here.

Key:
SH-SY5Y [1] = experiment: Neuroprotective activity against H2O2-induced cell death in human SH-SY5Y cells assessed as increase in cell viability up to 100 uM; assay type: functional, cell-based
Method in brief: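 SH-SY5Y cells were injured with H2O2, with test compounds up to 100 μM. Viability was read by MTT assay and compared with the H2O2 model group. Trolox served as positive control. Data were reported as means ± SEM.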

SH-SY5Y [2] = experiment: Neuroprotective activity against H2O2-induced apoptosis in human SH-SY5Y cells assessed as late apoptotic cells at 25 uM pretreated for 1 hr followed by H2O2-stimulation after 4 hrs by Annexin-V-FITC/propidium iodide staining based flow cytometry (reference value: 15%); assay type: functional
SH-SY5Y [3] = experiment: Neuroprotective activity against H2O2-induced apoptosis in human SH-SY5Y cells assessed as reduction in nuclear fragmentation at 25 to 100 uM after 4 hrs by Hoechst 33258 staining based fluorescence microscopic analysis; assay type: functional, cell-based
Method in brief: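 SH-SY5Y cells were incubated with H2O2 (200 μM) for 4 h, with or without compound at 25, 50 or 100 μM. Nuclei were stained with the DNA dye Hoechst 33258. Chromatin condensation and fragmented nuclei were scored by fluorescence microscopy against untreated control and H2O2-only cells.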

SH-SY5Y [4] = experiment: Neuroprotective activity against H2O2-induced morphological changes in human SH-SY5Y cells assessed as reduction in cell shrinkage after 4 hrs by phase contrast microscopic analysis; assay type: functional, cell-based
Method in brief: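 Cells were exposed to H2O2 (200 μM) for 4 h, in the presence or absence of compound at 25, 50 or 100 μM. Cell shrinkage and other morphology were viewed by phase contrast microscopy and compared with untreated control and H2O2-only cells.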

SH-SY5Y [5] = experiment: Neuroprotective activity against H2O2-induced apoptosis in human SH-SY5Y cells assessed as necrotic cells at 50 uM pretreated for 1 hr followed by H2O2-stimulation after 4 hrs by Annexin-V-FITC/propidium iodide staining based flow cytometry (reference value: 2.63%); assay type: functional
SH-SY5Y [6] = experiment: Neuroprotective activity against H2O2-induced apoptosis in human SH-SY5Y cells assessed as late apoptotic cells at 50 uM pretreated for 1 hr followed by H2O2-stimulation after 4 hrs by Annexin-V-FITC/propidium iodide staining based flow cytometry (reference value: 15%); assay type: functional
SH-SY5Y [7] = experiment: Neuroprotective activity against H2O2-induced apoptosis in human SH-SY5Y cells assessed as necrotic cells at 100 uM pretreated for 1 hr followed by H2O2-stimulation after 4 hrs by Annexin-V-FITC/propidium iodide staining based flow cytometry (reference value: 2.63%); assay type: functional
SH-SY5Y [8] = experiment: Neuroprotective activity against H2O2-induced apoptosis in human SH-SY5Y cells assessed as early apoptotic cells at 25 uM pretreated for 1 hr followed by H2O2-stimulation after 4 hrs by Annexin-V-FITC/propidium iodide staining based flow cytometry (reference value: 6.4%); assay type: functional
SH-SY5Y [9] = experiment: Neuroprotective activity against H2O2-induced cell death in human SH-SY5Y cells assessed as increase in cell viability at 100 uM relative to control; assay type: functional
Method in brief: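 SH-SY5Y cells exposed to H2O2, with or without test compound; viability read by MTT assay and compared with the H2O2-only model group. Trolox served as positive control. Cell viability given as means ± SEM.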

SH-SY5Y [10] = experiment: Neuroprotective activity against H2O2-induced apoptosis in human SH-SY5Y cells assessed as early apoptotic cells at 100 uM pretreated for 1 hr followed by H2O2-stimulation after 4 hrs by Annexin-V-FITC/propidium iodide staining based flow cytometry (reference value: 6.4%); assay type: functional
SH-SY5Y [11] = experiment: Neuroprotective activity against H2O2-induced apoptosis in human SH-SY5Y cells assessed as early apoptotic cells at 50 uM pretreated for 1 hr followed by H2O2-stimulation after 4 hrs by Annexin-V-FITC/propidium iodide staining based flow cytometry (reference value: 6.4%); assay type: functional
SH-SY5Y [12] = experiment: Neuroprotective activity against H2O2-induced apoptosis in human SH-SY5Y cells assessed as viable cells at 25 uM pretreated for 1 hr followed by H2O2-stimulation after 4 hrs by Annexin-V-FITC/propidium iodide staining based flow cytometry (reference value: 76%); assay type: functional; details: read-out: Activity
SH-SY5Y [13] = experiment: Neuroprotective activity against H2O2-induced apoptosis in human SH-SY5Y cells assessed as necrotic cells at 25 uM pretreated for 1 hr followed by H2O2-stimulation after 4 hrs by Annexin-V-FITC/propidium iodide staining based flow cytometry (reference value: 2.63%); assay type: functional
SH-SY5Y [14] = experiment: Neuroprotective activity against H2O2-induced apoptosis in human SH-SY5Y cells assessed as viable cells at 50 uM pretreated for 1 hr followed by H2O2-stimulation after 4 hrs by Annexin-V-FITC/propidium iodide staining based flow cytometry (reference value: 76%); assay type: functional; details: read-out: Activity
SH-SY5Y [15] = experiment: Neuroprotective activity against H2O2-induced apoptosis in human SH-SY5Y cells assessed as late apoptotic cells at 100 uM pretreated for 1 hr followed by H2O2-stimulation after 4 hrs by Annexin-V-FITC/propidium iodide staining based flow cytometry (reference value: 15%); assay type: functional
SH-SY5Y [16] = experiment: Neuroprotective activity against H2O2-induced apoptosis in human SH-SY5Y cells assessed as viable cells at 100 uM pretreated for 1 hr followed by H2O2-stimulation after 4 hrs by Annexin-V-FITC/propidium iodide staining based flow cytometry (reference value: 76%); assay type: functional; details: read-out: Activity

Row | Structure (SMILES) | Activity (SH-SY5Y [1]) | Activity (SH-SY5Y [9]) | further results
1 | C[C@@]1(CO)C[C@@H](O)C[C@]2(C)[C@@H]1CC[C@]13C=C(C(=O)O)[C@H](CC[C@H]12)C3 | inactive | – | –
2 | C[C@@]12CCC[C@@](C)(C(=O)O)[C@H]1CC[C@@]13C[C@@H](CC[C@H]12)[C@](O)(CO)C3 | inactive | – | –
3 | C[C@@]12CCC[C@@](C)(O)[C@H]1CC[C@]13C=C(C(=O)O)[C@H](CC[C@H]12)C3 | – | >10% | Activity (SH-SY5Y [2]): 9.28%; Activity (SH-SY5Y [3]): Active; Activity (SH-SY5Y [4]): Dose-dependent effect; Activity (SH-SY5Y [5]): 0.727%; Activity (SH-SY5Y [6]): 5.34%; Activity (SH-SY5Y [7]): 1.44%; Activity (SH-SY5Y [8]): 3.23%; Activity (SH-SY5Y [10]): 2.58%; Activity (SH-SY5Y [11]): 3.93%; viability at 25 µM (SH-SY5Y [12]): 86.2%; Activity (SH-SY5Y [13]): 1.29%; viability at 50 µM (SH-SY5Y [14]): 90%; Activity (SH-SY5Y [15]): 5.94%; viability at 100 µM (SH-SY5Y [16]): 90%
4 | C[C@@]12CCC[C@@](C)(C=O)[C@H]1CC[C@@]13C=C(C(=O)O)[C@@H](C1)[C@@H](O)C[C@H]32 | – | >10% | –
5 | C[C@@]12C[C@H](O)C[C@@](C)(C=O)[C@H]1CC[C@]13C=C(C(=O)O)[C@H](CC[C@H]12)C3 | inactive | – | –
6 | C[C@@]1(CO)C[C@@H](O)C[C@]2(C)[C@@H]1CC[C@@]13C[C@@H](CC[C@H]12)[C@@H](C(=O)O)C3 | inactive | – | –
7 | CC1(C)[C@H](O)[C@@H](O)C[C@]2(C)[C@@H]1CC[C@]13C=C(C(=O)O)[C@H](CC[C@H]12)C3 | – | >10% | –
8 | COC(=O)[C@]1(C)CC[C@H](O)[C@@]2(C)[C@@H]3CC[C@@H]4C[C@]3(C=C4C(=O)O)CC[C@@H]21 | inactive | – | –
9 | C[C@@]1(O)[C@H](O)CC[C@@]2(C)[C@@H]3CC[C@@H]4C[C@]3(C=C4C(=O)O)CC[C@H]12 | inactive | – | –
10 | COC(=O)[C@]1(C)C[C@@H](O)C[C@@]2(C)[C@@H]3CC[C@@H]4C[C@]3(C=C4C(=O)O)CC[C@@H]21 | inactive | – | –
11 | C[C@@]12C[C@H](O)C[C@@](C)(C(=O)O)[C@H]1CC[C@@]13C[C@@H](CC[C@H]12)[C@@H](C(=O)O)C3 | inactive | – | –
12 | C[C@@]1(CO)CC(=O)C[C@]2(C)[C@@H]1CC[C@@]13C[C@@H](CC[C@H]12)[C@@H](C(=O)O)C3 | – | >10% | –
13 | COC(=O)[C@]1(C)C[C@@H](O)C[C@@]2(C)[C@@H]3CC[C@@H]4C[C@@]3(CC[C@@H]21)C[C@@H]4C(=O)O | inactive | – | –
14 | C[C@@]1(O)[C@H](O)CC[C@@]2(C)[C@@H]3CC[C@@H]4C[C@@]3(CC[C@H]12)C[C@@H]4C(=O)O | – | >10% | –
15 | C[C@@]12CCC[C@@](C)(C(=O)O)[C@H]1CC[C@]13C=C(C(=O)O)[C@H](CC[C@H]12)C3 | inactive | – | –
